From ChEMBL document CHEMBL4680373, “Evaluation of 5-(Trifluoromethyl)-1,2,4-oxadiazole-Based Class IIa HDAC Inhibitors for Huntington's Disease” (ACS Med Chem Lett, 2021)
Converted amounts (≈) assume the structure as drawn.

Assays:
Histone deacetylase 4 [1] = target: T1, Histone deacetylase 4 (Homo sapiens, UniProt P56524); assay: Inhibition of HDAC4 (unknown origin) using Boc Lys(TFA) as substrate by fluorogenic assay
In short: (§1)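 Biochemical HDAC isoform assay with the artificial fluorogenic substrate Boc-Lys-(TFA)-AMC, which is specific to class IIa enzymes and HDAC8. IC50 taken as the geometric mean of three experiments.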

Histone deacetylase 4 [2] = target: T1, Histone deacetylase 4; assay: Inhibition of Class 2A HDAC4 in human Jurkat E6.1 cells using Boc-Lys-(TFA)-AMC as substrate by fluorogenic assay; format: cell-based
In short: (§2)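 Whole-cell assay in Jurkat E6.1 cells with artificial fluorogenic substrates: Boc-Lys-(TFA)-AMC for class IIa/HDAC8 activity, which in this line is mostly HDAC4, and Boc-Lys-(Ac)-AMC for class I/IIb activity. IC50 given as the geometric mean of three experiments.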

[3] = Inhibition of Class 1/2b HDAC in human Jurkat E6.1 cells using Boc-Lys-(Ac)-AMC as substrate by fluorogenic assay; format: cell-based; in short: as §2
[4] = Kinetic solubility of the compound; format: physicochemical; details: read-out: Kinetic_solubility
[5] = Efflux ratio of permeability from basolateral to apical over apical to basolateral side in dog MDCK-MDR1 cells relative to wild type MDCK cells; format: ADME, cell-based, Canis lupus familiaris
[6] = Intrinsic Clearance in mouse liver microsomes; format: ADME, Microsome; details: read-out: CLH
[7] = Selectivity index, ratio of IC50 for Class 1/2b HDAC in human Jurkat E6.1 cells using Boc-Lys-(Ac)-AMC as substrate to IC50 for Class 2A HDAC4 in human Jurkat E6.1 cells using Boc-Lys-(TFA)-AMC as substrate by fluorogenic assay
In short: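 Human Jurkat E6.1 cells were assayed with two fluorogenic substrates. Boc-Lys-(TFA)-AMC reports class IIa activity, mostly HDAC4 in this line, and Boc-Lys-(Ac)-AMC reports class I/IIb activity. IC50s are geometric means of three experiments.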

Histone deacetylase 1 = Histone deacetylase 1 (Homo sapiens, UniProt Q13547); assay: Inhibition of HDAC1 (unknown origin) using Ac-Arg-Gly-Lys(Ac) as substrate by fluorogenic assay
[8] = target: T2, Protein deacetylase HDAC6 (Homo sapiens, UniProt Q9UBN7); assay: Inhibition of HDAC6 (unknown origin) expressed in human HEK-Freestyle cells using Boc-Lys(Ac) as substrate by fluorogenic assay; format: cell-based
T2 sequence (Q9UBN7 whole entry): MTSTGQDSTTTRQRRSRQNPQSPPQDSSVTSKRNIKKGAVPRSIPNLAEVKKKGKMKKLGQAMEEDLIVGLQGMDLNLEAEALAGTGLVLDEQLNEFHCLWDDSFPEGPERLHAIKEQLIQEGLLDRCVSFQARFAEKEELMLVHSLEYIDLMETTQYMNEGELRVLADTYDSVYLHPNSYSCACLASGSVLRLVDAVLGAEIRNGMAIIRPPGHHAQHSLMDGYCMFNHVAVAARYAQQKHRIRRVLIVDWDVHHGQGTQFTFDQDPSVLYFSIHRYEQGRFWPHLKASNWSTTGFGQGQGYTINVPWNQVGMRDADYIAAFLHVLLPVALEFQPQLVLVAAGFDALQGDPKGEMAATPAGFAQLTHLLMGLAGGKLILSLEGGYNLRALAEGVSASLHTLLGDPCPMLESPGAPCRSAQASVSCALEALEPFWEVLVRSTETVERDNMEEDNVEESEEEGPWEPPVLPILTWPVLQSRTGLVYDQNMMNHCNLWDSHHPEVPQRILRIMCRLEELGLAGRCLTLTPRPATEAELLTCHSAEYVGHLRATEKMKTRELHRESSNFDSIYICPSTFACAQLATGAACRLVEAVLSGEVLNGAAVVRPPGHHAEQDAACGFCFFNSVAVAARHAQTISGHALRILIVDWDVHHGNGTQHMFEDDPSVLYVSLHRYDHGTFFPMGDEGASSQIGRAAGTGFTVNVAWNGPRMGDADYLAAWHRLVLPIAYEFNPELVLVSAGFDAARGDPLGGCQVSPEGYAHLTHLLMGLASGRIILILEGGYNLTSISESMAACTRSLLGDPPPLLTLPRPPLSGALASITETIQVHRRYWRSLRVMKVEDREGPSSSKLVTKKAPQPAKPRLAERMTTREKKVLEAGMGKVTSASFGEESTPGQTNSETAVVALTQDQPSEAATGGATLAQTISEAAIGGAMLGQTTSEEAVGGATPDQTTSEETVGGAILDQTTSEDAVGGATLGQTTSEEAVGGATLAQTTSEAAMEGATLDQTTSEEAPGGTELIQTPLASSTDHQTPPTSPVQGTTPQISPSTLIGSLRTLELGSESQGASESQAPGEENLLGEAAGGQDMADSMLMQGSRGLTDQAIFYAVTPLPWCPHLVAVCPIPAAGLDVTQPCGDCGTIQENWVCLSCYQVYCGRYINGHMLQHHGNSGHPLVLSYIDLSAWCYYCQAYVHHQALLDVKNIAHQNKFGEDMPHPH
In short: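 HDAC6 was supplied as lysate of HEK cells overexpressing the enzyme. Activity was read with the class I/IIb-specific fluorogenic substrate Boc-Lys-(Ac)-AMC. IC50 is the geometric mean of three experiments.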

Histone deacetylase 2 = Histone deacetylase 2 (Homo sapiens, UniProt Q92769); assay: Inhibition of HDAC2 (unknown origin) using Ac-Arg-Gly-Lys(Ac) as substrate by fluorogenic assay
[9] = Chemical stability of the compound in DMSO-d6 measured for 9 days at room temperature by 1H-NMR spectroscopy; format: physicochemical; details: 216 h; time 9 day
Histone deacetylase 8 = target: T3, Histone deacetylase 8 (Homo sapiens, UniProt Q9BY41); assay: Inhibition of HDAC8 (unknown origin) using Boc-Lys(TFA) as substrate by fluorogenic assay; in short: as §1
T3 sequence (Q9BY41 whole entry): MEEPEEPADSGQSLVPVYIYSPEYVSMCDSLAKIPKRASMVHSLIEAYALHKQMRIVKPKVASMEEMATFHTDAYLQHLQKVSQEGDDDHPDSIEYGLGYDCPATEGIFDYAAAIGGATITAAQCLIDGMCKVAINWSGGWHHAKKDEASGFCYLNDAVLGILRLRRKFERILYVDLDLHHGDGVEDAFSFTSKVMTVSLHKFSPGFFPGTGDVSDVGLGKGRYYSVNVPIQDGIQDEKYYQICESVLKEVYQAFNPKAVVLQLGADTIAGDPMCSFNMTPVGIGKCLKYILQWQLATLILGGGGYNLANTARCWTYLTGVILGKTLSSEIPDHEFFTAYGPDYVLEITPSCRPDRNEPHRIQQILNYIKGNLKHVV

[10] = Apparent permeability of the compound in dog MDCK-MDR1 cells; format: ADME, cell-based, Canis lupus familiaris
[11] = target: Histone deacetylase 3/Nuclear receptor corepressor 1 (HDAC3/NCoR1) (Homo sapiens); assay: Inhibition of HDAC3/NCOR1 (unknown origin) using Boc-Lys(Ac) as substrate by fluorogenic assay
Histone deacetylase 5 = Histone deacetylase 5 (Homo sapiens, UniProt Q9UQL6); assay: Inhibition of HDAC5 (unknown origin) using Boc Lys(TFA) as substrate by fluorogenic assay; in short: as §1
Histone deacetylase 9 = Histone deacetylase 9 (Homo sapiens, UniProt Q9UKV0); assay: Inhibition of HDAC9 (unknown origin) using Boc Lys(TFA) as substrate by fluorogenic assay; in short: as §1
Histone deacetylase 9, sequence (Q9UKV0 whole entry): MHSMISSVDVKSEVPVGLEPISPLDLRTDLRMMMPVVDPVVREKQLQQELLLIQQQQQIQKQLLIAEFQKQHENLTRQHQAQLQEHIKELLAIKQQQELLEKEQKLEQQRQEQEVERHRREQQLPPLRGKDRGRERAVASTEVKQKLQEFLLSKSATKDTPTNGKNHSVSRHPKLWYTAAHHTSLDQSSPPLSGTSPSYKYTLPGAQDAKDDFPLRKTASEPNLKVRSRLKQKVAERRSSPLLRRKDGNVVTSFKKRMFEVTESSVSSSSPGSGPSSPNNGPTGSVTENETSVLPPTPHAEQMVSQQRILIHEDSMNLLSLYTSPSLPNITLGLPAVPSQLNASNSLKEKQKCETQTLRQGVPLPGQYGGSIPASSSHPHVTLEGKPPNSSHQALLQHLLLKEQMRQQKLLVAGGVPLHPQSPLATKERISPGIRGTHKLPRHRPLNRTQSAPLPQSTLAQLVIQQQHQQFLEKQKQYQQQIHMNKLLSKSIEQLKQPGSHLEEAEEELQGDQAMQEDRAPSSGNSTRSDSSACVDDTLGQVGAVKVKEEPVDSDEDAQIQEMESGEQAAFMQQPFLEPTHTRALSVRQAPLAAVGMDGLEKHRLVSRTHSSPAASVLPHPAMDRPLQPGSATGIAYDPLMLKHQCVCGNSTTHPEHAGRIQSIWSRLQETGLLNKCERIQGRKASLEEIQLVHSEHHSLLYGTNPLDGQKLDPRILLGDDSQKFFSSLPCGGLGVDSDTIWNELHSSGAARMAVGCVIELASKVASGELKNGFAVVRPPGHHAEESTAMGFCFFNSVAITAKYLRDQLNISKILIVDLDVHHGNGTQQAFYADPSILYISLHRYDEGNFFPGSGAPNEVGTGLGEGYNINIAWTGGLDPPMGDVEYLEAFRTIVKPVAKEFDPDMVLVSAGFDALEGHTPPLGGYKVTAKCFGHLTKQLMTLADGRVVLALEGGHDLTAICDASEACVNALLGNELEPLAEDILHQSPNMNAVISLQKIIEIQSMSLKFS

T1 sequence (P56524 whole entry, canonical isoform): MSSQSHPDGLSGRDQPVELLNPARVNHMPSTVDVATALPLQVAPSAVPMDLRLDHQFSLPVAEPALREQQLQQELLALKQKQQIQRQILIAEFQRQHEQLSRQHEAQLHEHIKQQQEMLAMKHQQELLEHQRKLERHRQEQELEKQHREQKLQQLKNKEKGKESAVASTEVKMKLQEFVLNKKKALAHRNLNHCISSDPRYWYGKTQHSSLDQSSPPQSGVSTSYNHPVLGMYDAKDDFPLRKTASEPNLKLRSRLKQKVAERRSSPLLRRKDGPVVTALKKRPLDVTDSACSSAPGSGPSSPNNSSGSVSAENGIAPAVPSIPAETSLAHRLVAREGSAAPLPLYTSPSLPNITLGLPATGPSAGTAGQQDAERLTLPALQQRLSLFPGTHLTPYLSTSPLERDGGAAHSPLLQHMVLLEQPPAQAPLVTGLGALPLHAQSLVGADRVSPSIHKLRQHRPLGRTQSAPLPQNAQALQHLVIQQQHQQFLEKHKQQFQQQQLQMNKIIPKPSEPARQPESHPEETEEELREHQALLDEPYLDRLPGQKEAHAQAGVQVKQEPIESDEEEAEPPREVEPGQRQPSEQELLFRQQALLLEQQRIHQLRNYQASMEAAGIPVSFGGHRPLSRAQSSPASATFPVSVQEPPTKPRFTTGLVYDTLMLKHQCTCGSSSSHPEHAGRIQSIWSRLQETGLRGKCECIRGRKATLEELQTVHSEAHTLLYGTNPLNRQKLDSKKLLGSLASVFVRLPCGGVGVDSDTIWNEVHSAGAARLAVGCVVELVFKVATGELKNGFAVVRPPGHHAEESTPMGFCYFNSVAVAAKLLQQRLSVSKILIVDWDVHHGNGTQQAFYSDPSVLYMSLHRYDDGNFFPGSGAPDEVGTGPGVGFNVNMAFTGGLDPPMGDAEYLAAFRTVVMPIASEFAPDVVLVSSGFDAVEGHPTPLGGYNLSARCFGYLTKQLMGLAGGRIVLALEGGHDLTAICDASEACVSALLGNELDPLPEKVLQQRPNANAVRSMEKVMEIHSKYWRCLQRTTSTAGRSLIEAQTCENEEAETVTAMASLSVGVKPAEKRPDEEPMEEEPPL
Histone deacetylase 1, sequence (Q13547 whole entry): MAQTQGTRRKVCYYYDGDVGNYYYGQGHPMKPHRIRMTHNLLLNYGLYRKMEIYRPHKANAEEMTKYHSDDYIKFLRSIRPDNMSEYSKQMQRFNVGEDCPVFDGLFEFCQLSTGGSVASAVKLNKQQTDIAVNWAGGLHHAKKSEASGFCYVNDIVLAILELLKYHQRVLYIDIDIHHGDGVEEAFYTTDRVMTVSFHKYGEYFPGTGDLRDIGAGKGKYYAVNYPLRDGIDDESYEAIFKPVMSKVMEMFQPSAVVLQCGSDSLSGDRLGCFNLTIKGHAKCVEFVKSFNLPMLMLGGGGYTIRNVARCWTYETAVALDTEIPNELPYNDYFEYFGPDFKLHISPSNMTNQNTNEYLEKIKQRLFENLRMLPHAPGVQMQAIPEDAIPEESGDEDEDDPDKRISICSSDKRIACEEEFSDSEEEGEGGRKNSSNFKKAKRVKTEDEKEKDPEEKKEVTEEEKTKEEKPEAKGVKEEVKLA
Histone deacetylase 2, sequence (Q92769 whole entry): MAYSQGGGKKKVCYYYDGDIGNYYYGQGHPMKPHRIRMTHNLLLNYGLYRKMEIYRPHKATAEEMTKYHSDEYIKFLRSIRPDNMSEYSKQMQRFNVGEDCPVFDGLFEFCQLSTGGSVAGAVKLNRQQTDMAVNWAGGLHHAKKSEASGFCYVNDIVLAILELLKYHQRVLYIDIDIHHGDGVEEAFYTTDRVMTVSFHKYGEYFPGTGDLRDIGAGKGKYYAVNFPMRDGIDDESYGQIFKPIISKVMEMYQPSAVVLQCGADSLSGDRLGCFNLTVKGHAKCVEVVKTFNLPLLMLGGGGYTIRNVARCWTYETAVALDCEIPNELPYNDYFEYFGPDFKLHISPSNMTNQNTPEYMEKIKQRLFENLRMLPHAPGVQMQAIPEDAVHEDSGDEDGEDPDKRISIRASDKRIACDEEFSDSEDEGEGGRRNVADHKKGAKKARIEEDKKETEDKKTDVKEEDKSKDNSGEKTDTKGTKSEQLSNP
Histone deacetylase 5, sequence (Q9UQL6 whole entry): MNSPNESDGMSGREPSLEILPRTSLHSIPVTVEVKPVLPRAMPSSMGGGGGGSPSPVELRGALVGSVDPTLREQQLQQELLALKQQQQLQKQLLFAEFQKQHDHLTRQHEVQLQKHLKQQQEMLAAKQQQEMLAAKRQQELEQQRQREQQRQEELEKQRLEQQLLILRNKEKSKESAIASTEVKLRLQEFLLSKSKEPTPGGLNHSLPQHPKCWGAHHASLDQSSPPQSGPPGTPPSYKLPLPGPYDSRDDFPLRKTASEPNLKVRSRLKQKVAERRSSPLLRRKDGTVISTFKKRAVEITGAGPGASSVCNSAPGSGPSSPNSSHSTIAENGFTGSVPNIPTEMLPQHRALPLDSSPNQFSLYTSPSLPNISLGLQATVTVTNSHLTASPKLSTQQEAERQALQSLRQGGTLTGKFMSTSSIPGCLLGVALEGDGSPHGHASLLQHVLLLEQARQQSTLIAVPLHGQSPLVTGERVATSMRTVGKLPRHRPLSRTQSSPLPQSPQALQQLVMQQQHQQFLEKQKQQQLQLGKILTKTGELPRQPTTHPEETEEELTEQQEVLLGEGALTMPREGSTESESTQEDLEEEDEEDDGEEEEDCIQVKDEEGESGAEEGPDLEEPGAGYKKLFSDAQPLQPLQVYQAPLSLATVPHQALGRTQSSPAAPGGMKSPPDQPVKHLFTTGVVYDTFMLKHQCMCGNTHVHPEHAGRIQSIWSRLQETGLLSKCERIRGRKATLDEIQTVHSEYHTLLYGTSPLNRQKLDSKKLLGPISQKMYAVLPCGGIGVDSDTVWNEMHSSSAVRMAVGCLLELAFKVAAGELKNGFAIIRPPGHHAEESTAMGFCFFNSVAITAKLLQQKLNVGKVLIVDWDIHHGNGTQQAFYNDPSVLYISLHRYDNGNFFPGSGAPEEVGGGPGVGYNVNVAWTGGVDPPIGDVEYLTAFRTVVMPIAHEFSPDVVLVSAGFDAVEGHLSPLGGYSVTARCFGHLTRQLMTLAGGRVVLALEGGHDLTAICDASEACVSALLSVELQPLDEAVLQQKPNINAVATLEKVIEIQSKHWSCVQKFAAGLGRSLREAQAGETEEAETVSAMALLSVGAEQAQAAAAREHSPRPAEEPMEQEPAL

## C[C@H](CN1CCC[C@H]1C)NC(=O)c1ccc(-c2noc(C(F)(F)F)n2)cc1
Histone deacetylase 4 [1]
  IC50: 70 nM
Histone deacetylase 4 [2]
  IC50: 600 nM
[3]
  IC50: 14 µM
[4]
  solubility kinetic: 178 µM (≈ 68.1 µg/mL)

## C[C@H](CN1CCC[C@@H](OC(F)F)C1)NC(=O)c1ccc(-c2noc(C(F)(F)F)n2)cc1
Histone deacetylase 4 [1]
  IC50: 20 nM
Histone deacetylase 4 [2]
  IC50: 60 nM
[3]
  IC50: 3.6 µM
[5]
  Ratio: 1.2
[6]
  CLint scaled: 661 mL/min/kg
[7]
  Ratio IC50: 60

## C[C@H](CN1CCC(F)(F)C1)NC(=O)c1ccc(-c2noc(C(F)(F)F)n2)cc1
Histone deacetylase 4 [1]
  IC50: 230 nM
Histone deacetylase 4 [2]
  IC50: 1300 nM
[3]
  IC50: > 50 µM
[4]
  solubility kinetic: 52 µM (≈ 21 µg/mL)
[7]
  Ratio IC50: >38

## C[C@H](CN1CCCCCC1)NC(=O)c1ccc(-c2noc(C(F)(F)F)n2)cc1
Histone deacetylase 4 [1]
  IC50: 10 nM
Histone deacetylase 4 [2]
  IC50: 30 nM
[3]
  IC50: 1.7 µM
[5]
  Ratio: 1.2
[6]
  CLint scaled: 128 mL/min/kg
[7]
  Ratio IC50: 57

## C[C@H](CN1CCCCC1)NC(=O)c1ccc(-c2noc(C(F)(F)F)n2)cc1
Histone deacetylase 4 [2]
  IC50: 70 nM
[3]
  IC50: 9 µM
[5]
  Ratio: 1.6
[6]
  CLint scaled: 66 mL/min/kg
[4]
  solubility kinetic: 157 µM (≈ 60 µg/mL)
[7]
  Ratio IC50: 129

## CCCN(CCC)C[C@@H](C)NC(=O)c1ccc(-c2noc(C(F)F)n2)cc1
Histone deacetylase 4 [1]
  IC50: 890 nM
Histone deacetylase 4 [2]
  IC50: 19000 nM

## CCCN(CCC)C[C@@H](C)NC(=O)c1ccc(-c2noc(C(F)(F)F)n2)cc1
Histone deacetylase 1
  IC50: 6 µM
[3]
  IC50: 3 µM
[8]
  IC50: 6.4 µM
Histone deacetylase 2
  IC50: 9.3 µM
[9]
  Stabilty: Stable
Histone deacetylase 8
  IC50: 2900 nM
[6]
  CLint scaled: 834 mL/min/kg
[4]
  solubility kinetic: 140 µM (≈ 55.8 µg/mL)
[10]
  Papp: 54.1 ×10⁻⁶ cm/s

## CCCN(CCC)C[C@@H](C)NC(=O)c1ccc(-c2noc(C)n2)cc1
Histone deacetylase 4 [1]
  IC50: > 50000 nM
Histone deacetylase 4 [2]
  IC50: > 50000 nM

## C[C@@H](CN1CCCC1)NC(=O)c1ccc(-c2noc(C(F)(F)F)n2)cc1
Histone deacetylase 4 [1]
  IC50: 50 nM
Histone deacetylase 4 [2]
  IC50: 730 nM
[3]
  IC50: 43 µM
[7]
  Ratio IC50: 59

## CCCN(CCC)C[C@@H](C)NC(=O)c1ccc(-c2ncon2)cc1
Histone deacetylase 4 [1]
  IC50: > 50000 nM
Histone deacetylase 4 [2]
  IC50: > 50000 nM

## CCCN(CCC)C[C@@H](C)NC(=O)c1ccc(-c2nc(C(F)(F)F)no2)cc1
Histone deacetylase 4 [1]
  IC50: 28000 nM
Histone deacetylase 4 [2]
  IC50: > 50000 nM

## O=C(NC1(CN2CCCC2)CC1)c1ccc(-c2noc(C(F)(F)F)n2)cc1
Histone deacetylase 4 [1]
  IC50: 40 nM
Histone deacetylase 4 [2]
  IC50: 180 nM
[3]
  IC50: 6.4 µM
[7]
  Ratio IC50: 36

## CC(C)(CN1CCCC1)NC(=O)c1ccc(-c2noc(C(F)(F)F)n2)cc1
Histone deacetylase 4 [1]
  IC50: 280 nM
Histone deacetylase 4 [2]
  IC50: 310 nM
[3]
  IC50: 12 µM
[7]
  Ratio IC50: 39

## C[C@H](CN1CCCC1)NC(=O)c1ccc(-c2noc(C(F)(F)F)n2)cc1
Histone deacetylase 4 [1]
  IC50: 10 nM
Histone deacetylase 4 [2]
  IC50: 70 nM
[3]
  IC50: 10 µM
[5]
  Ratio: 2.2
[6]
  CLint scaled: 65 mL/min/kg
[4]
  solubility kinetic: 178 µM (≈ 65.6 µg/mL)
[7]
  Ratio IC50: 143

## O=C(NCCN1CCCC1)c1ccc(-c2noc(C(F)(F)F)n2)cc1
Histone deacetylase 1
  IC50: 13 µM
Histone deacetylase 4 [1]
  IC50: 30 nM
Histone deacetylase 4 [2]
  IC50: 250 nM
[3]
  IC50: 3.7 µM
[8]
  IC50: 9.8 µM
[11]
  IC50: 5.1 µM
Histone deacetylase 2
  IC50: 26 µM
Histone deacetylase 5
  IC50: 90 nM
Histone deacetylase 8
  IC50: 2800 nM
[6]
  CLint scaled: 76 mL/min/kg
Histone deacetylase 9
  IC50: 70 nM
[4]
  solubility kinetic: 169 µM (≈ 59.9 µg/mL)
[10]
  Papp: 60.4 ×10⁻⁶ cm/s

## C[C@H](CN1CCC[C@H](OC(F)F)C1)NC(=O)c1ccc(-c2noc(C(F)(F)F)n2)cc1
Histone deacetylase 4 [1]
  IC50: 3 nM
Histone deacetylase 4 [2]
  IC50: 10 nM
[3]
  IC50: 1.5 µM
[5]
  Ratio: 1.1
[6]
  CLint scaled: 757 mL/min/kg
[4]
  solubility kinetic: 51 µM (≈ 22.9 µg/mL)
[7]
  Ratio IC50: 150

## C[C@H](CN1CCC(F)(F)CC1)NC(=O)c1ccc(-c2noc(C(F)(F)F)n2)cc1
Histone deacetylase 4 [1]
  IC50: 130 nM
Histone deacetylase 4 [2]
  IC50: 380 nM
[3]
  IC50: > 50 µM
[4]
  solubility kinetic: 25 µM (≈ 10.5 µg/mL)
[7]
  Ratio IC50: >132

## C[C@H](CN1CCC(F)CC1)NC(=O)c1ccc(-c2noc(C(F)(F)F)n2)cc1
Histone deacetylase 4 [1]
  IC50: 30 nM
Histone deacetylase 4 [2]
  IC50: 100 nM
[3]
  IC50: 10.3 µM
[5]
  Ratio: 1.2
[6]
  CLint scaled: 214 mL/min/kg
[7]
  Ratio IC50: 103

## C[C@H](CN1CCCC(C)(C)C1)NC(=O)c1ccc(-c2noc(C(F)(F)F)n2)cc1
Histone deacetylase 4 [1]
  IC50: 2 nM
Histone deacetylase 4 [2]
  IC50: 10 nM
[3]
  IC50: 0.52 µM
[5]
  Ratio: 1
[6]
  CLint scaled: 1290 mL/min/kg
[4]
  solubility kinetic: 150 µM (≈ 61.6 µg/mL)
[7]
  Ratio IC50: 52
